The list is not random: actives were taken first. Their share in the collection is about 3.3%.
HTR1A agonist = agonists of human 5-HT1a serotonin receptor; 65,000 compounds, 0.56% hits; CHO 5-HT1a Ga15 NFAT-bla reporter, FRET ratio; 0% basal, 100% maximal reference agonist; P08908; activation, % at 10 µM;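 active = activation above the screen-wide mean activation plus 3 SD, cut at about 19% in these data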;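 note: 0% = DMSO wells and 100% = 5-CT at EC100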
5HT1E antag = blocks the human 5-HT1E serotonin receptor | AID 571 | inhibition, % at 6 µM | 65,000 compounds, 0.99% hits | CHO 5-HT1E Ga15 NFAT-bla reporter, FRET, antagonist;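 active = inhibition above a set limit, the mean inhibition across every tested compound plus 3 SD, cut at about 29% in these data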;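 note: signal is the 460 over 535 nm emission ratio of beta-lactamase substrate; 0% = agonist plus DMSO wells and 100% = wells without agonist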
Target sequence (P28566 whole entry, looked up): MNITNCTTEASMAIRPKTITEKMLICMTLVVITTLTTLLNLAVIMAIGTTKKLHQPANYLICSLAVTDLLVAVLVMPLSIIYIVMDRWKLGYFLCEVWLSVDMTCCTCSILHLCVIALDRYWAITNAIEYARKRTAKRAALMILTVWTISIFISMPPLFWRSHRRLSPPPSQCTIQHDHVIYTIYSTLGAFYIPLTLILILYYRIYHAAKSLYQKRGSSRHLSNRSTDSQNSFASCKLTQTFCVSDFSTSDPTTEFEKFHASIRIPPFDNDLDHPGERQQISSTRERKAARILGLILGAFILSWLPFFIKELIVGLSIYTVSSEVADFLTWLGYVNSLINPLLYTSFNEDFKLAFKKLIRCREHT
HEK293 NFkB inh = lowers PMA/ionomycin-induced NF-kB signal in HEK293 cells; 62,000 compounds, 0.21% hits; AID 465; inhibition, % at 3 µM; HEK-293 NF-kB luciferase reporter, luminescence;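 active = inhibition above the mean of all tested compounds plus 3 SD, cut at about 40% in these data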;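 note: 0% = stimulated DMSO wells and 100% = 10 µM reference inhibitor 5653914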
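System: NF-kB luciferase reporter HEK-293 cells | Replication: Single test | Control set: DMSO vs reference inhibitor | Evaluation: % inhibition | Schedule: 1 h pretreatment, 16 h stimulation, 37 °C | Probe or stimulus: PMA with ionomycin | Compound dosing: One dose, 3 µM | Detection: Luciferase luminescence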
Jurkat viability = cytotoxic compounds reducing Jurkat cell viability | Jurkat E6.1 viability, ATP luminescence, 48 h | inhibition, % at 4 µM | 56,000 compounds, 1.2% hits;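 active = inhibition above the mean inhibition of all tested compounds plus 3 SD, cut at about 28% in these data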
5HT1E ag = agonists of human 5-HT1E serotonin receptor; CHO 5-HT1E Ga15 NFAT-bla reporter, FRET; 0% DMSO wells, 100% control agonist wells; activation, % at 6 µM; 65,000 compounds, 0.69% hits;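 active = activation above a set limit, the screen-wide mean activation plus 3 SD, cut at about 8.5% in these data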;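 note: 100% = positive control agonist at 1 µM giving full maximal response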
5HT1a antag = blocks the human serotonin 5-HT1a receptor | inhibition, % at 10 µM | 62,000 compounds, 0.68% hits | P08908 | CHO 5-HT1a Ga15 NFAT-bla reporter, antagonist mode;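 active = inhibition above the mean of all tested compounds plus 3 SD, cut at about 43% in these data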;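 note: receptor stimulated by 5-CT agonist at 100 nM near EC80; beta-lactamase reporter measured by ratiometric fluorescence of a cleavable substrate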
* marks the source's active call; other numbers are inactive results; nt = not tested or not shown.

SMILES	HTR1A agonist	5HT1E antag	HEK293 NFkB inh	Jurkat viability	5HT1E ag	5HT1a antag
COc1cc(NC(=O)c2cc(-c3cccs3)on2)cc(OC)c1OC	0	6	-8	64*	0	1
CC(C)n1c(N2CCN(CC(=O)NCc3cccs3)CC2)nc2ccccc21	-3	-5	5	6	-1	-1
CC(=O)Nc1ccc(S(=O)(=O)N2CCSC2c2ccccc2)cc1 (centres undefined)	-1	15	7	-1	0	-9
CCN(Cc1ccncc1)S(=O)(=O)c1ccc(C(C)=O)cc1	-1	5	13	30*	0	-2
CCCCOc1ccc(C(=O)Nc2ccc(N3CCN(C)CC3)cc2)cc1	-3	11	0	1	15*	11
CN1CCN(C(=O)c2ccc3c(c2)N(Cc2cccc(Cl)c2)C(=O)c2ccccc2S3=O)CC1 (centres undefined)	-1	-1	1	5	15*	7
COc1ccc2c(c1)c1ncnc(N3CCN(Cc4ccc5c(c4)OCO5)CC3)c1n2C	3	-6	11	2	0	-31
O=C(c1ccc(=O)oc1)N1CCCc2ccccc21	0	6	16	-7	-1	-12
CN(C)CCNC(=O)Cn1nc(C(F)F)cc1C1CC1	-2	-9	-5	-3	-1	-15
CSc1nc(N2CCOCC2)c2c3c(sc2n1)CCCC3	5	32*	10	2	1	-14
Cc1cc(N2C3CCC2CC(O)(c2ccc(F)cc2)C3)nc(-c2ccccc2)n1 (centres undefined)	-1	23	15	8	-1	43*
O=C(Nc1nncs1)C1c2ccccc2Oc2ccccc21	0	-2	5	nt	1	13
c1ccc(OCCCCn2cnc3ccccc32)cc1	-2	10	2	33*	0	16
COc1cc(NS(=O)(=O)c2ccc(C)cc2)c2ncccc2c1	0	67*	4	79*	2	67*
CC1(C)CC(=O)C(C=NCCN2CCN(C(=O)C34CC5CC(CC(C5)C3)C4)CC2)=C(O)C1	1	0	nt	nt	0	nt
CCOC(=O)C(C)(C)C(=O)C(C)(C)C(O)c1ccccn1 (centres undefined)	-5	-6	-4	3	-1	10
O=C(CSc1nnnn1-c1ccc2c(c1)OCO2)NCc1ccccc1	-2	15	16	58*	1	-8
COCCCNC(=O)CSC1=Nc2ccccc2C2=NC(CC(=O)NCc3ccccc3)C(=O)N12 (centres undefined)	-1	-3	9	-4	0	6
CC(=O)Nc1ccccc1NC(=O)CN(C)S(=O)(=O)c1ccc(C)cc1	-2	-7	12	-8	1	0
CCCCCCc1cc2cc(-c3nnc(-c4ccccc4O)o3)c(=O)oc2cc1O	49*	-19	nt	nt	5	nt
COC(=O)Nc1nc(C)c(C(=O)N(C)C)s1	19*	-2	13	1	-1	2
Cc1c(C(=O)c2no[n+]([O-])c2C(=O)c2cnn(C)c2C)cnn1C	-1	10	10	-3	-1	46*
O=C(CSC1=NCCS1)Nc1ccnc2ccccc12	-1	18	36	29*	1	18
Cc1cc(Cl)ccc1OCCCC(=O)NO	-1	4	-7	93*	0	5
c1ccc2c(CC3=NCCN3)cccc2c1	4	-19	nt	nt	9.2*	nt
SMILES	HTR1A agonist	5HT1E antag	HEK293 NFkB inh	Jurkat viability	5HT1E ag	5HT1a antag
Clc1ccc(-c2nc3nc4ccccc4nc3n2Cc2ccco2)cc1	-3	14	-34	0	0	22
CCc1nn2c(=O)cc(CSc3nc4sc5c(c4c(=O)n3C)CCCC5)nc2s1	-1	1	22	-5	1	-6
O=C(c1ccco1)N1CCN(C(=O)C2CCCN(S(=O)(=O)Cc3ccccc3)C2)CC1 (centres undefined)	70*	7	10	nt	-1	11
Cc1ccc(C)c(N2CCN(CC(=O)Nc3ccc4[nH]c(=O)[nH]c4c3)CC2)c1	0	-9	1	-3	23*	8
Cc1sc2ncnc(Oc3ccc(-n4ccnc4)cc3)c2c1C	298*	4	1	5	0	6
Cn1c(=O)c2c(nc(NCc3ccco3)n2C/C=C/c2ccccc2)n(C)c1=O	1	23	0	49*	0	-1
COc1ccc(NC(=O)c2cc(-c3ccccc3OC)on2)cc1	-3	26	18	92*	0	22
Cc1ccc2oc(=O)c3cc(C(=O)N4CCN(c5ncccn5)CC4)sc3c2c1	0	4	8	1	2	4
CC1=C(C(=O)OCc2ccccc2)C(c2ccc(C)o2)C2=C(CCCC2=O)N1 (centres undefined)	0	1	6	-3	0	4
Cc1nn(Cc2ccccc2Cl)c(C)c1C(=O)Nc1nnc(C2CC2)s1	1	-3	52*	47*	0	-20
Cc1c(-c2ccccc2)sc(N)c1C(=O)N1CCOCC1	-2	-9	11	2	0	7
CCN(CC)c1nc(C#N)cc(-c2ccc(OC)cc2)n1	3	23	38	41*	1	26
COc1ccc(C2=Nn3c(nnc3-c3ccccn3)SC2)cc1OC	0	39*	nt	nt	1	nt
Cc1ccc(-c2nc(CS(=O)CC(=O)NCCC(C)C)c(C)o2)cc1 (centres undefined)	1	-10	11	2	0	-2
COc1ccc(CNC(C)C2COc3ccccc3O2)c(OC)c1 (centres undefined)	-4	-1	5	1	13*	12
Cc1c(C)[n+](=O)c2c(n1[O-])CCC2	1	-1	nt	nt	0	nt
CCOc1ccc2cc(S(=O)(=O)N3CCOCC3)ccc2c1	2	-6	6	7	8.7*	-9
COc1ccc(Cn2c(=O)oc3ccc(C)cc32)cc1OC	-2	19	13	40*	0	15
CCCCN(CC)S(=O)(=O)c1ccc(C(=O)Nc2nnc(-c3ccccc3Cl)o2)cc1	-1	13	20	2	1	15
COc1ccc(N2CCN(C(c3cccc(OC)c3OC)c3nnnn3C3CCCC3)CC2)cc1 (centres undefined)	-1	4	14	2	0	44*
OC(COC1CCCCC1)CN1CCN(c2ccccc2)CC1 (centres undefined)	7	0	-16	3	1	45*
CCn1ncc(C2=NOC(C(=O)NCc3ccccc3)C2)c1C (centres undefined)	-5	37*	21	93*	-2	10
CC(C)(C)OCC(NC(=O)C(CC(N)=O)NC(=O)OC(C)(C)C)C(=O)OC(C)(C)C (centres undefined)	-3	4	4	3	1	-5
